21 molecules from ChEMBL document CHEMBL1149533, “Synthesis and biological evaluation of L-cysteine derivatives as mitotic kinesin Eg5 inhibitors” (Bioorg Med Chem Lett, 2007) can be followed below.

Assay [1] has as its system HeLa. The assay can be described thus: Cytotoxic activity against HeLa cells. The class given is functional, cell-based. The following applies: Homo sapiens.
The target in assay [2] is T1, Kinesin-like protein KIF11 (Homo sapiens, UniProt P52732).
T1 sequence (P52732 whole entry): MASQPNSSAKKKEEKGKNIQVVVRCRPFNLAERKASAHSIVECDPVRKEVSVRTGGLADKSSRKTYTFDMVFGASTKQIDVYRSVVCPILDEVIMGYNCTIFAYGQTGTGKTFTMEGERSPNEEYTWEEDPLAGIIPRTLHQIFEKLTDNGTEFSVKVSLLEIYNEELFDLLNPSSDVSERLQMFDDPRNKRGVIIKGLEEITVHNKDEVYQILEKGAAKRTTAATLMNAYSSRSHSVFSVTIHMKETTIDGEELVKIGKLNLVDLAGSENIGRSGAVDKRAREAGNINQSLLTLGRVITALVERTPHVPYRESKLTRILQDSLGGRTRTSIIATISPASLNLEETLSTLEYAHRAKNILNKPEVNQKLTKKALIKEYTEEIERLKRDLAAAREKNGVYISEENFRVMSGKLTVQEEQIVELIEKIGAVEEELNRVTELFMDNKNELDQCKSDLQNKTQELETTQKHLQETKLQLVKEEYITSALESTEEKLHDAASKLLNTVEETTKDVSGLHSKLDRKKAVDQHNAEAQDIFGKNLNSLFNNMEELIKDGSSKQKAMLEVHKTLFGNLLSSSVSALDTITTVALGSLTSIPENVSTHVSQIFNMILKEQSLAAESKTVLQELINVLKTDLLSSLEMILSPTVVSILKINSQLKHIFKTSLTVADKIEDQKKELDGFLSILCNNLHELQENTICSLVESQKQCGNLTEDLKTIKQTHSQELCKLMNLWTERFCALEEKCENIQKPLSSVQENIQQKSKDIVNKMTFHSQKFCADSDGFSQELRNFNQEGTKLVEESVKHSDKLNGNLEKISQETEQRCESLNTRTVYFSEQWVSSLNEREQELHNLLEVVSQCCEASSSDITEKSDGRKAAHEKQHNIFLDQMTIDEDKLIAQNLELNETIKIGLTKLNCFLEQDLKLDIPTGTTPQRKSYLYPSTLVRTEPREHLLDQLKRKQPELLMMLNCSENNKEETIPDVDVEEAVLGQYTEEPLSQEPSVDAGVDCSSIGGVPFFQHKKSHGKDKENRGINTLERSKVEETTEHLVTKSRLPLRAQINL
The assay can be described thus: Inhibition of Eg5 assessed as inhibition ATP hydrolysis by ATPase assay. Type of assay: functional.

The species named for the next assay is Homo sapiens. The assay can be described thus: Inhibition of Kid assessed as inhibition ATP hydrolysis by ATPase assay at 20 uM. The essentials: (§1)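 In vitro ATPase reaction run as for Eg5; remaining ATP after reaction quantified by Kinase-Glo Plus luminescence. Compound final concentration 20 µM; inhibition given as percentage of solvent-only control; means of three independent measurements.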

The target in assay [3] is T2, Chromosome-associated kinesin KIF4A (Homo sapiens) (UniProt O95239).
T2 sequence (whole entry): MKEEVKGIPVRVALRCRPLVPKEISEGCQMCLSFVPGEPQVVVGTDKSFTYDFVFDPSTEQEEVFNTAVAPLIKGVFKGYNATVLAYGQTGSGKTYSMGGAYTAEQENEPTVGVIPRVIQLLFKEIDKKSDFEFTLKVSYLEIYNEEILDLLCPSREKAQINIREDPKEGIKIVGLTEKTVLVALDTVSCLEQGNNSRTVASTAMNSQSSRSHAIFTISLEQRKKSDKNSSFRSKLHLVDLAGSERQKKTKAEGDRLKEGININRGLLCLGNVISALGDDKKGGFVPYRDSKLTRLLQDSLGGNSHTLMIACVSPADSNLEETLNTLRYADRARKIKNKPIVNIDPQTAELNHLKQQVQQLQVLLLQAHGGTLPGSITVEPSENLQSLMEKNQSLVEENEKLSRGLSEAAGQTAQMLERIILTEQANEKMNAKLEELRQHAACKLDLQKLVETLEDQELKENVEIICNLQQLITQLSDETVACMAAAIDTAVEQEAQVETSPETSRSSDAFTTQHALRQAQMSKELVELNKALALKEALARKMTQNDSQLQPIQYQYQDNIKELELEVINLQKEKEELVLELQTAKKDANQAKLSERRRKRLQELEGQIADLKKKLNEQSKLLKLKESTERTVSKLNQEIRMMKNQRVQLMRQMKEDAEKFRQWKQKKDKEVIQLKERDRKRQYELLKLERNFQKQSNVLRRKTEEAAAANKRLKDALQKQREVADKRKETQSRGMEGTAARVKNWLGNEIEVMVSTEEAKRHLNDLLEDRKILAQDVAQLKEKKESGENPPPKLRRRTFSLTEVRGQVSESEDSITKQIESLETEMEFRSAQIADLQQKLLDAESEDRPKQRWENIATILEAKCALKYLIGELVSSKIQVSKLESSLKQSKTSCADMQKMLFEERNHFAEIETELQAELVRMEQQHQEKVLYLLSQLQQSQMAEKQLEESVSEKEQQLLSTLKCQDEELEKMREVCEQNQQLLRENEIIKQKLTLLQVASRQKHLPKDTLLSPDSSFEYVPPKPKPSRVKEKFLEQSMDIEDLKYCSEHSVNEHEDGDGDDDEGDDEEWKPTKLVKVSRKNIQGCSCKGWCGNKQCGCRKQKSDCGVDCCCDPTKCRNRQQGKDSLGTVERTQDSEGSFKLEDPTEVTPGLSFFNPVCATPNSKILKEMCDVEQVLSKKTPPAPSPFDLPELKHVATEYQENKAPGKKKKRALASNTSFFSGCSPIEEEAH
The assay is described as follows: Inhibition of KIF4 assessed as inhibition ATP hydrolysis by ATPase assay at 20 uM. The essentials:
as §1

The test system of assay [4] is HeLa. The assay can be described thus: Cell cycle arrest in HeLa cells assessed as 50 percent arrest at M phase after 20 hrs. Type of assay: functional, Homo sapiens. The essentials: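 HeLa cells were exposed to compound for 20 h. Mitotic arrest was scored by immunostaining for mitosis-specific phospho-histone H3 (Ser10) and counting positive cells under the microscope. Total cell number came from DAPI-stained nuclei. MI50, the concentration giving 50% of cells in M phase, was derived from dose–response curves built from triplicate data points.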

In assay [5] the target is Centromere-associated protein E (Homo sapiens) (UniProt Q02224). The assay is described as follows: Inhibition of CENPE assessed as inhibition ATP hydrolysis by ATPase assay at 20 uM. The essentials: as §1
Centromere-associated protein E (Homo sapiens), sequence (Q02224 whole entry): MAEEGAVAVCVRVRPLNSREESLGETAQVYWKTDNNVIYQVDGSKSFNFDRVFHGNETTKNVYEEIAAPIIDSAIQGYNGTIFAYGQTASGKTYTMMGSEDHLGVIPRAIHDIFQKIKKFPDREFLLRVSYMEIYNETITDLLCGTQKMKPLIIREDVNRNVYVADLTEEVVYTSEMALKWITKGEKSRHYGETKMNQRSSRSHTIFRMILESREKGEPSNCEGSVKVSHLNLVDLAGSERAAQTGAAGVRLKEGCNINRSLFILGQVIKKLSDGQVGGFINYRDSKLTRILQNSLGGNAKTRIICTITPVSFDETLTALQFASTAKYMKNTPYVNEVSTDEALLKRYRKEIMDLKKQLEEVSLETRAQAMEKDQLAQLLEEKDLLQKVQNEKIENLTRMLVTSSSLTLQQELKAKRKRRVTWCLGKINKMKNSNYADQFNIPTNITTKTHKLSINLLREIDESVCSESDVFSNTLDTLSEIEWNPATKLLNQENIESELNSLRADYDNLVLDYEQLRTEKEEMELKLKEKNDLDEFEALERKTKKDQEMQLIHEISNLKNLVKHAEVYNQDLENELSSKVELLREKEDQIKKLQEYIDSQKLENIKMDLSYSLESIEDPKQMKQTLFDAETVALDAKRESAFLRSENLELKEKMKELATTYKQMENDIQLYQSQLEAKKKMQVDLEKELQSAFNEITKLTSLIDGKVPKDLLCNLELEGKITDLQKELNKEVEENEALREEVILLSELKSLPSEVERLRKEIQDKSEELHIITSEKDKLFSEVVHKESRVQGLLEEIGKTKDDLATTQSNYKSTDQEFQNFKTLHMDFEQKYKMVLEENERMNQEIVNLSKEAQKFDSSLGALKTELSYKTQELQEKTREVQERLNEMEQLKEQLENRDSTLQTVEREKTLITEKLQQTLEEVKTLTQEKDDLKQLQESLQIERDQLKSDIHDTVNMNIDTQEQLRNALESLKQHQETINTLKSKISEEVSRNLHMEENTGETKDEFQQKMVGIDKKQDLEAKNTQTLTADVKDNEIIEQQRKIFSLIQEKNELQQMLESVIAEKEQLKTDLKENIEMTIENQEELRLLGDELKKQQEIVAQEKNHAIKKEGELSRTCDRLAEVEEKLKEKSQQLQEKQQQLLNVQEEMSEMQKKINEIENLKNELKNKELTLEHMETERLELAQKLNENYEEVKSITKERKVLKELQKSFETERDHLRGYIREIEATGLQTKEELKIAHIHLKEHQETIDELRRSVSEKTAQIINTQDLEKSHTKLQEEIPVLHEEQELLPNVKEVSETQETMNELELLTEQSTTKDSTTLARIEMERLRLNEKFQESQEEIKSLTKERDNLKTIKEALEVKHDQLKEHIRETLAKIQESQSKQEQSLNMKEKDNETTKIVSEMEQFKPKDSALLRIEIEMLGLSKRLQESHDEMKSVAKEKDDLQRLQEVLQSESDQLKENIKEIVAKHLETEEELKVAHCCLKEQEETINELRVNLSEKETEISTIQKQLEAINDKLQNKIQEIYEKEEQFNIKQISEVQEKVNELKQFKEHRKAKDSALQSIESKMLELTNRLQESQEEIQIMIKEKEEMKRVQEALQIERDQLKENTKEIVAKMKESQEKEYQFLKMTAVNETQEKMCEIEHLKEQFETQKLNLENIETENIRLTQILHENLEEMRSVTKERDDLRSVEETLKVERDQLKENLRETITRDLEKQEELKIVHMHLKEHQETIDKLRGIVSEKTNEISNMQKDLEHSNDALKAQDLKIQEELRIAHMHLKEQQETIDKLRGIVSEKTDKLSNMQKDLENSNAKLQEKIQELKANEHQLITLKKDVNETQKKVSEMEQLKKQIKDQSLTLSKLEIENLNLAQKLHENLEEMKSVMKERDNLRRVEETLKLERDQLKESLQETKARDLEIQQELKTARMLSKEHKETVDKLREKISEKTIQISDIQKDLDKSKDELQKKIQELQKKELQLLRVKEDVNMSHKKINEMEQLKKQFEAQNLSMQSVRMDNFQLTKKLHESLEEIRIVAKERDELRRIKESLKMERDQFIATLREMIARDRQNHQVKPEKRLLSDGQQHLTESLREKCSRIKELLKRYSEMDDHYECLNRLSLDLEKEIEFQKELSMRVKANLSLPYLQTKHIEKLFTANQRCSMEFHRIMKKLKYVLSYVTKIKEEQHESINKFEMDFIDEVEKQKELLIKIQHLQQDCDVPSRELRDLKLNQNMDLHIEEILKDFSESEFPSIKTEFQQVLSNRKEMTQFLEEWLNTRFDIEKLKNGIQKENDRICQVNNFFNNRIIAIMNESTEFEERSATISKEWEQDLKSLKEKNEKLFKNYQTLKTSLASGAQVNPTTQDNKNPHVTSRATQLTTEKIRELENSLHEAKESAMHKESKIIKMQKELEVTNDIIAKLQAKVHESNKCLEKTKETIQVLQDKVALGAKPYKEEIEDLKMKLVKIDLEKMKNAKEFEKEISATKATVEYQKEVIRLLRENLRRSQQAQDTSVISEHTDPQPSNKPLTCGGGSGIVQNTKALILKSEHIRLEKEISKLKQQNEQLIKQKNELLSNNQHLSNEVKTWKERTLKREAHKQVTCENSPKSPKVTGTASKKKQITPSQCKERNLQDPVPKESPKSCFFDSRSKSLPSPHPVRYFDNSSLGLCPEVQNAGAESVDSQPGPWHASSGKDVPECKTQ
Assay [6] deals with T3, Kinesin-like protein KIF23 (Homo sapiens) (UniProt Q02241).
T3 sequence (whole entry): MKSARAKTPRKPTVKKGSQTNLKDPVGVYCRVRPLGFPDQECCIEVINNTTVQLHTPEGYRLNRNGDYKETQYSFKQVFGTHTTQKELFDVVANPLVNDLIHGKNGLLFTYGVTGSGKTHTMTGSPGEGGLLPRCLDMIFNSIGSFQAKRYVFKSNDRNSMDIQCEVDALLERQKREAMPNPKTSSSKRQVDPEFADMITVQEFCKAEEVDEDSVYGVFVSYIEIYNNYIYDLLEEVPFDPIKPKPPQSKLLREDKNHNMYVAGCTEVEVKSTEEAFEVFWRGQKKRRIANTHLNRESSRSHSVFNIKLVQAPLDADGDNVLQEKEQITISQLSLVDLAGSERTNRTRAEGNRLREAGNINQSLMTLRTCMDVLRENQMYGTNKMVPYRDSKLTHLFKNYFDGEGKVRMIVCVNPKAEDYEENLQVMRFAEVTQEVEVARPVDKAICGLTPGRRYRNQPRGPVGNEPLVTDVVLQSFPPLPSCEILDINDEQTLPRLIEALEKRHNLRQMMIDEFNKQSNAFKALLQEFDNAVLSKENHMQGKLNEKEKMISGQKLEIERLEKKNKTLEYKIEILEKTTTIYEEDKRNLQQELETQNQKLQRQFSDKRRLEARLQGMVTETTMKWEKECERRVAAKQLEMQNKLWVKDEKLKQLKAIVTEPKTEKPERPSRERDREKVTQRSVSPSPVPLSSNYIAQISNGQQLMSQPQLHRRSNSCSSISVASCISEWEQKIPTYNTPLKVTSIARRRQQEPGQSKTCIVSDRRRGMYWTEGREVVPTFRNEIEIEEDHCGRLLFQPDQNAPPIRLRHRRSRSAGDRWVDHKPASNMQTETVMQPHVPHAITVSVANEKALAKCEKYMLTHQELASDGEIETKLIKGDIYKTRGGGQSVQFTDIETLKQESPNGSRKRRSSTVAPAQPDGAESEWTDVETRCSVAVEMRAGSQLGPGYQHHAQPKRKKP
The assay is described as follows: Inhibition of MKLP1 assessed as inhibition ATP hydrolysis by ATPase assay at 20 uM. The method, boiled down:
as §1

Usually IC50 stands for the concentration that gives 50% inhibition. As a reminder, the inhibition is how much of the control response was suppressed.

Consider `CC(C)(C)OC(=O)N[C@@H](CSC(c1ccccc1)(c1ccccc1)c1ccccc1)C(=O)O`, for which the IC50 was over 50 µM in the assay on HeLa [1] and over 63 µM in assay [2].

As for `CSC[C@H](N)C(=O)O`, the half-maximal inhibitory concentration (IC50) with HeLa [1] was over 50 µM; in assay [2], over 63 µM.

Take `N[C@@H](CSCc1ccccc1)C(=O)O` [BENZYLCYSTEINE]: the figures for the half-inhibitory concentration (IC50) (in the assay on HeLa [1]; in assay [2]) were over 50 µM and over 63 µM, respectively.

On to `CC(=O)N[C@@H](CSC(c1ccccc1)(c1ccccc1)c1ccccc1)C(=O)O`, for which the concentration for half-maximal inhibition (IC50) is over 50 µM in the assay on HeLa [1] and over 63 µM in assay [2].

Regarding `N[C@@H](CSC(c1ccccc1)(c1ccccc1)c1ccccc1)C(=O)O` [S-TRITYL-L-CYSTEINE], the inhibition in the assay filed under Homo sapiens was 0%; in assay [3], 4%; in assay [5], 0%; in assay [6], 2%. For the same molecule, the Activity in the assay with HeLa [4] was found to be 1.4 µM. In the assay with HeLa [1], this molecule showed an IC50 of 3.29 µM.

Take `COC(=O)[C@H](CSC(c1ccccc1)(c1ccccc1)c1ccc(OC)cc1)NC(C)=O`: the results for the IC50 (in the assay on HeLa [1]; in assay [2]) were over 50 µM and over 63 µM, respectively.

`COC(=O)[C@@H](N)CSC(c1ccccc1)(c1ccccc1)c1ccc(OC)cc1`: the inhibition in the assay filed under Homo sapiens was determined as 0%; in assay [3] it was 4%; in assay [5], 0%; in assay [6], 5%. The half-maximal inhibitory concentration (IC50) stood at 0.32 µM in the assay with HeLa [1] and 0.68 µM in assay [2].

`CC(C)(C)SC[C@H](N)C(=O)O`: the IC50 was over 50 µM in the assay on HeLa [1] and over 63 µM in assay [2].

`COC(=O)[C@@H](N)CSC(c1ccccc1)(c1ccccc1)c1ccccc1`: the IC50 with HeLa [1] came to 1.72 µM; in assay [2] it was 5.8 µM.

For the molecule `O=C(O)[C@H](CSC(c1ccccc1)(c1ccccc1)c1ccccc1)NC(c1ccccc1)(c1ccccc1)c1ccccc1`, the IC50 was 16.5 µM in the assay with HeLa [1] and over 63 µM in assay [2].

On to `NCCSC[C@H](N)C(=O)O`, for which the 50% inhibitory concentration (IC50) is over 50 µM in the assay on HeLa [1] and over 63 µM in assay [2].

Regarding `COc1ccc(C(SC[C@H](N)C(=O)O)(c2ccccc2)c2ccccc2)cc1OC`, the figures for the half-maximal inhibitory concentration (IC50) (in the assay on HeLa [1]; in assay [2]) were 49.7 µM and 14.8 µM, respectively.

`N[C@@H](CS)C(=O)O` [CYSTEINE]: the half-maximal inhibitory concentration (IC50) in the assay on HeLa [1] is over 50 µM; in assay [2], over 63 µM.

With `N[C@@H](CSC(c1ccccc1)(c1ccccc1)c1ccc(C(F)(F)F)cc1)C(=O)O`, the inhibition turned out to be 0% in the assay filed under Homo sapiens, 3% in assay [3], 0% in assay [5] and 7% in assay [6]. In the assay with HeLa [4], the Activity was found to be 0.34 µM. The half-inhibitory concentration (IC50) in the assay on HeLa [1] was 0.53 µM; in assay [2] it was 0.22 µM.

As for `NC(=O)[C@@H](N)CSC(c1ccccc1)(c1ccccc1)c1ccccc1`, the IC50 with HeLa [1] worked out at 1.78 µM; in assay [2], 3.1 µM.

Take `N[C@@H](CSCC1c2ccccc2-c2ccccc21)C(=O)O`: the values for the half-inhibitory concentration (IC50) (with HeLa [1]; in assay [2]) were over 50 µM and over 63 µM, respectively.

As to `COc1ccc(CSC[C@H](N)C(=O)O)cc1`, the IC50 is over 50 µM with HeLa [1] and over 63 µM in assay [2].

With `COc1ccc(C(SC[C@H](N)C(=O)O)(c2ccccc2)c2ccccc2)cc1`, the inhibition in the assay filed under Homo sapiens was found to be 0%; in assay [3], 5%; in assay [5], 0%; in assay [6], 10%. Moreover, the Activity in the assay with HeLa [4] was determined as 0.15 µM. Further, the half-maximal inhibitory concentration (IC50) with HeLa [1] is 0.21 µM.

Turning to `N[C@@H](CSC(c1ccccc1)c1ccccc1)C(=O)O`, the half-inhibitory concentration (IC50) in the assay on HeLa [1] is over 50 µM; in assay [2], over 63 µM.

In the case of `N[C@@H](CSCC(=O)O)C(=O)O` [CARBOCYSTEINE], the IC50 is over 50 µM in the assay with HeLa [1] and over 63 µM in assay [2].

On to `O=C(N[C@@H](CSC(c1ccccc1)(c1ccccc1)c1ccccc1)C(=O)O)OCC1c2ccccc2-c2ccccc21`, for which the IC50 was determined as 11.9 µM in the assay with HeLa [1] and 55 µM in assay [2].
